Activity calls are given as the source filed them. The calls are words filed in the database; no cut-off is given here.
What was measured:
A2780 ADR [1] = experiment: Reversal of P-gp 170-mediated multidrug resistance in human A2780/DX3 cells assessed as reduction in doxorubicin IC50 at IC0 pretreated for 6 hrs before doxorubicin administration measured after 3 days by MTT assay; type: cell-based; design: scale not given: the % may be the effect or the level left
Summary of the method: (§1)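 A2780/DX3 cells went into medium holding the modulator at its MTT-derived 0% or 5% growth-inhibition concentration. Doxorubicin (30–0.048 μM serial dilutions, modulator kept constant) was added 6 h later. MTT (2 mg/mL) was added after 3 days for 4 h at 37 °C, formazan dissolved in DMSO, A540 read. IC50 came from dose–response curves, repeated 4–6 times. % reduction is versus doxorubicin alone in the same experiment. Kruskal–Wallis/Mann–Whitney tests.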

[2] = Antiproliferative activity against human A2780/DX3 cells after 3 days by MTT assay; type: functional, cell-based; conditions: for IC50: Homo sapiens, A2780/DX3, 72 h
Summary of the method: (§2)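 Cells plated 6–8 h in 96-well plates. Compound alone, in duplicate at ≥5 concentrations (3-fold serial dilutions, top 100 μM), with final DMSO […] after predilution in FCS. After 3 days, MTT 4 h at 37 °C, formazan dissolved in DMSO, A540. IC50 taken from single dose–response curves; 3–4 experiments. A2780/DX3 kept doxorubicin-free 2–3 days beforehand.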

A2780 ADR [3] = experiment: Reversal of P-gp 170-mediated multidrug resistance in human A2780/DX3 cells assessed as reduction in doxorubicin IC50 at IC5 pretreated for 6 hrs before doxorubicin administration measured after 3 days by MTT assay; type: cell-based; design: scale not given: the % may be the effect or the level left; summary of the method: as §1
A2780 [4] = experiment: Antiproliferative activity against human A2780 cells at 2.22 uM after 3 days by MTT assay; type: functional; conditions: A2780, 72 h
A2780 [5] = experiment: Antiproliferative activity against human A2780 cells after 3 days by MTT assay; type: functional, cell-based; conditions: for IC50: Homo sapiens, A2780, 72 h; summary of the method: as §2
A2780 ADR [6] = experiment: Reversal of P-gp 170-mediated multidrug resistance in human A2780/DX3 cells assessed as increase in intracellular doxorubicin accumulation at 5 times IC5 pretreated for 2 hrs before doxorubicin administration measured after 2 hrs by flow cytometry; type: cell-based
Summary of the method: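 A2780/DX3 cells (kept in 0.1 μM doxorubicin, drug withdrawn 2–3 days before use) seeded in flasks, grown 24 h to 75–85% confluence. Modulator given at five times the 5%-growth-inhibition concentration for 2 h, then 10 μM doxorubicin for 2 h more. Cells trypsinized, fixed in 3.7% paraformaldehyde/2% sucrose in PBS. Flow cytometry, 488 nm excitation, 575 nm bandpass. Read-out is MFI, with % increase taken from the MFI ratio to doxorubicin alone.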

[7] = Antiproliferative activity against human A2780/DX3 cells at 2.40 uM after 3 days by MTT assay; type: functional; conditions: A2780/DX3, 72 h
[8] = Antiproliferative activity against human A2780/DX3 cells at 1.0 uM after 3 days by MTT assay; type: functional; conditions: A2780/DX3, 72 h
A2780 [9] = experiment: Antiproliferative activity against human A2780 cells at 12.2 uM after 3 days by MTT assay; type: functional; conditions: A2780, 72 h
A2780 [10] = experiment: Antiproliferative activity against human A2780 cells at 9.4 uM after 3 days by MTT assay; type: functional; conditions: A2780, 72 h
[11] = Antiproliferative activity against human A2780/DX3 cells at 4.2 uM after 3 days by MTT assay; type: functional; conditions: A2780/DX3, 72 h
A2780 [12] = experiment: Down regulation of P-gp 170 expression in human A2780 cells after 72 hrs by flow cytometry; type: functional, cell-based
Summary of the method: (§3)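 Cells exposed 72 h to compound at concentrations giving 5% or 0% growth inhibition. Then washed in PBS/2% FCS; 2.5 × 10^5 cells stained at 4 °C with anti-Pgp MM4.17 monoclonal, then FITC goat anti-mouse IgG, and analysed by flow cytometry.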

A2780 ADR [13] = experiment: Reversal of P-gp 170-mediated multidrug resistance in human A2780/DX3 cells assessed as increase in intracellular doxorubicin accumulation at 5 times IC5 pretreated for 2 hrs before doxorubicin administration measured after 2 hrs by epifluorescent microscopic analysis; type: cell-based
Summary of the method: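 A2780/DX3 cells on chamber slides at 75–85% confluence, pretreated 2 h with compound at five times the concentration giving 5% growth inhibition. Doxorubicin 10 μM then added for 2 h. Cells washed in cold PBS, fixed in 3.7% paraformaldehyde/2% sucrose, mounted and imaged by epifluorescence at 20X. Untreated and compound-only controls included.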

A2780 [14] = experiment: Antiproliferative activity against human A2780 cells at 0.6 uM after 3 days by MTT assay; type: functional; conditions: A2780, 72 h
[15] = Antiproliferative activity against human A2780/DX3 cells at 1.2 uM after 3 days by MTT assay; type: functional; conditions: A2780/DX3, 72 h
[16] = Down regulation of P-gp 170 expression in human A2780/DX3 cells after 72 hrs by flow cytometry; type: functional, cell-based; summary of the method: as §3
[17] = Antiproliferative activity against human A2780/DX3 cells at 4.5 uM after 3 days by MTT assay; type: functional; conditions: A2780/DX3, 72 h
A2780 [18] = experiment: Antiproliferative activity against human A2780 cells at 0.72 uM after 3 days by MTT assay; type: functional; conditions: A2780, 72 h
A2780 [19] = experiment: Antiproliferative activity against human A2780 cells at 5.3 uM after 3 days by MTT assay; type: functional; conditions: A2780, 72 h
[20] = Antiproliferative activity against human A2780/DX3 cells at 1.9 uM after 3 days by MTT assay; type: functional; conditions: A2780/DX3, 72 h
A2780 [21] = experiment: Antiproliferative activity against human A2780 cells at 1.2 uM after 3 days by MTT assay; type: functional; conditions: A2780, 72 h
A2780 [22] = experiment: Antiproliferative activity against human A2780 cells at 1.97 uM after 3 days by MTT assay; type: functional; conditions: A2780, 72 h
[23] = Antiproliferative activity against human A2780/DX3 cells at 0.84 uM after 3 days by MTT assay; type: functional; conditions: A2780/DX3, 72 h
A2780 [24] = experiment: Antiproliferative activity against human A2780 cells at 10 uM after 3 days by MTT assay; type: functional; conditions: A2780, 72 h
[25] = Antiproliferative activity against human A2780/DX3 cells at 6.2 uM after 3 days by MTT assay; type: functional; conditions: A2780/DX3, 72 h

Structure (SMILES)	IC50 (A2780 [5]) [µM]	Activity (A2780 ADR [1]) [%]	IC5 [2] [µM]	IC50 [2] [µM]	Activity (A2780 ADR [3]) [%]	IC5 (A2780 [5]) [µM]	Activity (A2780 ADR [6])	further results
O=c1onc2n1C=CSC2(O)c1ccccc1 (centres undefined)	> 100	-36	32.1	> 100	-18	4.4	inactive	Activity (A2780 [12]): inactive; Activity (A2780 ADR [13]): inactive; inhibition at 0.6 µM (A2780 [14]): 0%; inhibition at 1.2 µM [15]: 0%; Activity [16]: inactive
CCCCCCCCCCCCCCCOC1(c2ccc(Cl)cc2)SC=C(C)n2c1noc2=O (centres undefined)	> 100	-14	14.6	> 100	-13	2.1	< 48%	inhibition at 4.5 µM [17]: 0%; inhibition at 0.72 µM (A2780 [18]): 0%
CC1=CSC(O)(c2cccc(Cl)c2)c2noc(=O)n21 (centres undefined)	> 100	7	3.89	> 100	7	24.3	< 48%	inhibition at 1.97 µM (A2780 [22]): 0%; inhibition at 0.84 µM [23]: 0%
CC1=CSC(O)(c2ccccc2)c2noc(=O)n21 (centres undefined)	> 100	-16	49.4	> 100	-2	100	< 48%	inhibition at 10 µM (A2780 [24]): 0%; inhibition at 6.2 µM [25]: 0%

Second part, led by results:

IC50 (A2780 [5]) [µM]	Structure (SMILES)	Activity (A2780 ADR [1]) [%]	IC5 [2] [µM]	IC50 [2] [µM]	Activity (A2780 ADR [3]) [%]	IC5 (A2780 [5]) [µM]	Activity (A2780 ADR [6])	further results
> 100	CCCCCCCCCCCCCCCCCCOC1(c2ccc(Cl)cc2)SC=C(C)n2c1noc2=O (centres undefined)	-24	6.74	> 100	-20	4.74	< 48%	inhibition at 2.22 µM (A2780 [4]): 0%; inhibition at 2.4 µM [7]: 0%
89	CCCCOC1(c2ccc(Cl)cc2)SC=C(C)n2c1noc2=O (centres undefined)	-21	2.2	49	-16	19.7	< 48%	inhibition at 1 µM [8]: 0%; inhibition at 12.2 µM (A2780 [9]): 0%
148	COC1(c2ccc(Br)cc2)SC=C(C)n2c1noc2=O (centres undefined)	-9	8.9	> 100	-9	21.6	< 48%	inhibition at 9.4 µM (A2780 [10]): 0%; inhibition at 4.2 µM [11]: 0%
60	CC1=CSC(O)(c2cccc(C(F)(F)F)c2)c2noc(=O)n21 (centres undefined)	-22	12.6	71	-4	18.3	< 48%	inhibition at 5.3 µM (A2780 [19]): 0%; inhibition at 1.9 µM [20]: 0%
82	CCCCOC1(c2ccc(Br)cc2)SC=C(C)n2c1noc2=O (centres undefined)	3	3.2	78	3	7.7	< 48%	inhibition at 1 µM [8]: 0%; inhibition at 1.2 µM (A2780 [21]): 0%

Reference: ChEMBL document CHEMBL1139365, “Inhibition of MDR1 activity in vitro by a novel class of diltiazem analogues: toward new candidates” (J Med Chem, 2009)
